# Only some compounds are listed: those with a hit (about 4% of all), similar ones and a draw of the others.
# CHOP inhibitor: inhibitors of CHOP promoter induction, primary screen, cell-based, unfolded protein response, luciferase reporter; CHO-K1 CHOP-promoter luciferase, tunicamycin-induced, 15-18 h; 220,000 compounds, 3.8% hits; inhibition, % at 10 µM; AID 2732, 2010;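 active = compounds that reduced the stress-induced luciferase reporter signal by more than about 70% of percent inhibition, limit read from the data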
# Hsp70 activator: Hsp70 transcriptional activators, primary screen, cell-based, HeLa, Hsp70 promoter luciferase, luminescence, 10 µM. HeLa Hsp70 promoter luciferase reporter; scaled: vehicle 0, proteasome-inhibitor control 100%. activation, % at 10 µM. 200,000 compounds, 0.04% hits. AID 1203, 2008;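 active = activation above the mean across all tested compounds plus 3 SD, cutoff set per campaign, cut at about 5.5% in these data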
# Mdm2 ligase inh: MDM2-luciferase reporter signal enhancers, primary screen, MDM2 E3 ligase inhibitor project, cell-based, luminescence, 1536-well | E3 ubiquitin-protein ligase Mdm2 (Homo sapiens), Q00987 | cell-based MDM2 ubiquitination luciferase reporter, 2 h; 0 = plate control, 100 = twice control, blank-subtracted | signal enhancement, % at 5 µM | 210,000 compounds, 0.11% hits;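 active = signal enhancement of 30% or more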;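 note: luminescence tracks abundance of the self-degrading MDM2-luciferase fusion protein; higher signal means inhibition of MDM2 E3 ligase activity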
# Target sequence (Q00987 whole entry, looked up, the tested form may be a part): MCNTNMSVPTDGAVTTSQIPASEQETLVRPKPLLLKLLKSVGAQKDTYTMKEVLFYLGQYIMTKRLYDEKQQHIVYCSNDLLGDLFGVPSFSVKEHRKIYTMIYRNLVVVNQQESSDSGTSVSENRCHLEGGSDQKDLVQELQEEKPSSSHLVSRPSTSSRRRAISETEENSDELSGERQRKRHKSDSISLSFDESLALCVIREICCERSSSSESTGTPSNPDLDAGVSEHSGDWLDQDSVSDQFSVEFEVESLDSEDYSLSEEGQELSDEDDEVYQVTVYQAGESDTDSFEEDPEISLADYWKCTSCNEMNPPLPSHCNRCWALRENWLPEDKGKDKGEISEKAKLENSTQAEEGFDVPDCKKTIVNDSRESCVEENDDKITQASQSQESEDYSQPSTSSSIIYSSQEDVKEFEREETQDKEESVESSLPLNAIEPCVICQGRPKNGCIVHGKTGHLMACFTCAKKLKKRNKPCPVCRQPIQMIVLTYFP
#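 Timing – 2 h compound exposure at 37 °C · Assay system – mammalian cells stably expressing self-ubiquitinating, self-degrading MDM2 E3–luciferase fusion · Amount – 2000 cells seeded into each well · Measure – % luminescence enhancement versus blank-corrected plate control mean · Measured by – SteadyLite luminescence, 15 min reagent step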
# S1P3 antag: S1P3 receptor antagonists, primary screen, cell-based; inhibition, % at 4.98 µM; AID 485, 2006; 170,000 compounds, 0.27% hits; CHO S1P3 NFAT-BLA reporter, FRET fluorescence, antagonist mode;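 active = inhibition above the plate cutoff, the mean inhibition of test wells on that plate plus 3 SD, cut at about 28% in these data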;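 note: cells challenged with S1P at its EC80 of 0.8 µM; blue over green emission ratio from cleaved BLA substrate after 4 h stimulation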
# Numbers stand for hits; n = inactive; x = not tested or not shown.
SMILES,CHOP inhibitor,Hsp70 activator,Mdm2 ligase inh,S1P3 antag
O=C(N/N=C\C=C\c1ccco1)c1cc(-c2ccc3ccccc3c2)n[nH]1,80,n,n,n
CN1C(=O)CSC1=NC12CC3CC(CC(C3)C1)C2,73,n,n,x
Cc1ccc(-n2nnnc2SC(C(=O)c2c[nH]c3ccccc23)c2ccccc2)cc1 (stereo unspecified),72,n,n,n
CC(C)CC(=O)N=C1SC2CS(=O)(=O)CC2N1Cc1ccccc1Cl (stereo unspecified),n,x,n,n
C=CCSC1=NC(=O)/C(=C/c2cccs2)S1,81,n,n,n
CCOC(=O)C1CCN(C(=O)CSCc2nc(-c3ccc(OCC)cc3)oc2C)CC1,77,n,n,n
O=C1[C@@H]2Cc3c([nH]c4ccccc34)[C@@H](c3ccccc3)N2C(=O)[C@@H]2Cc3c([nH]c4ccccc34)[C@@H](c3ccccc3)N12,106,n,x,n
CN1CCN(C2=C(Cl)C(=O)N(C3CCCCC3)C2=O)CC1,n,n,n,n
OC(CNCC1CCCO1)Cn1c2ccc(Cl)cc2c2cc(Cl)ccc21 (stereo unspecified),94,n,n,x
O=c1cc(CSc2ccc(Cl)cc2)nc(N2CCCCC2)[nH]1,n,n,n,n
CCOC(=O)c1cnc(SC)nc1Sc1ccccc1,75,n,n,x
COc1ccc(CCNc2oc(COc3ccccc3F)nc2C#N)cc1,86.6,n,n,n
COc1ccc(/C=N/NC(=O)Cc2cc(OC)c(OC)cc2[N+](=O)[O-])cc1,n,n,n,n
Cc1ccccc1NC(=O)N1C2CCCC1CC(NC(=O)C1CC1)C2 (stereo unspecified),n,n,n,n
O=C(CN1CCCCC1)Nc1c2c(nc3ccccc13)N(c1ccccc1)CC2,86,n,n,n
CCCCCn1c(CCC(=O)Oc2ccccc2OC)nc2c1c(=O)[nH]c(=O)n2CCCC,71,n,n,x
CN(C)c1ccc(/C=N/NC(=O)C2COc3ccccc3O2)o1 (stereo unspecified),n,n,n,n
CC(Sc1ccc2c(c1)OCCO2)C(=O)Nc1ccc(N2CCOCC2)cc1 (stereo unspecified),n,n,n,n
O=C(Nc1ccccc1Sc1ccccc1)c1ccccc1,92,n,n,x
Cc1ccc2nc(Cl)c(C3CC(c4cccs4)=NN3S(C)(=O)=O)cc2c1 (stereo unspecified),n,n,n,n
COc1ccc(-c2cc(C(=O)NCc3cccs3)no2)cc1,n,x,n,n
CCCCNc1oc(-c2ccc(OC)cc2)nc1S(=O)(=O)c1ccccc1,71.8,n,n,x
C/C(=N\NC(=S)NC1CCCCC1)c1c(F)cccc1F,80,n,n,n
COc1ccc(Cl)cc1NC(=O)CSc1nc(N2CCCCC2)nc(N2CCCCC2)n1,n,n,n,n
CCCCn1c(SCC(=O)Nc2cc(C(F)(F)F)ccc2Cl)nnc1C(CC)N(C)C (stereo unspecified),n,n,n,n
SMILES,CHOP inhibitor,Hsp70 activator,Mdm2 ligase inh,S1P3 antag
NS(=O)(=O)c1ccc(CCNC(=O)COC(=O)C2CCCN2C(=O)c2cccs2)cc1 (stereo unspecified),n,n,n,n
Cc1ccnc(N2CCC(C(=O)NCc3ccccc3F)CC2)n1,n,n,n,n
CCOC(=O)c1[nH]c(C)c(C(=O)OCC)c1C,n,n,n,n
Cc1cc(C)cc(OCC(=O)OCC(=O)N2CC(=O)Nc3ccccc32)c1,n,n,n,n
Cc1snc2sc(C(=O)c3ccc(Br)cc3)c(N)c12,92,n,n,x
CCOC(=O)c1cc(=O)n(Cc2ccccc2C)c2ccccc12,71,n,n,x
CCOc1ccc(NC(=O)CSc2nnc(CCNC(=O)c3ccc(OC)cc3)n2C)cc1,n,n,n,x
Cc1nn(C)c(Oc2ccccc2)c1CCNS(=O)(=O)c1ccccc1,n,n,n,x
Cc1cc(C)nc(N/N=C2/CCCC/C2=C\c2ccccc2)n1,n,n,n,n
O=C(Nc1ccccc1NC(=O)c1c(F)c(F)c(F)c(F)c1F)c1c(F)c(F)c(F)c(F)c1F,77,n,n,n
CC(C)N=c1scc(-c2cccs2)n1/N=C/c1ccc(O)c(O)c1O,106,n,n,n
CCOC(=O)N1CCN(C(=O)c2cccn3c(=O)c4c5c(sc4nc23)CCCC5)CC1,n,n,n,n
c1cc2c(cc1Nc1nc(-c3ccc4c(c3)OCO4)cs1)OCCO2,n,n,n,n
O=[N+]([O-])c1cc(/C=N\Nc2nccs2)ccc1O,n,n,n,x
O=C(COc1cccc2c1CCN(Cc1ccc(Cl)cc1)C2=O)N1CCOCC1,n,n,n,n
Cc1ccc(/C=N/N2CCN(c3ccccn3)CC2)o1,n,x,n,n
Cn1c(SCC(=O)NCCNC(=O)CSc2nnc(C(F)(F)F)n2C)nnc1C(F)(F)F,n,n,n,x
Cc1ccc(NC(=O)c2csc(-c3ccccc3)c2C)cc1,100,n,n,x
COc1ccc(-c2nn3c(-c4ccc(F)cc4)nnc3s2)cc1,83,n,n,n
Cn1c(/C=N/NC(=O)c2ccccc2Br)nc2ccccc21,84,n,n,x
CCOC(=O)c1oc2ccccc2c1CSc1nnnn1-c1ccc(C)cc1,n,n,n,n
CC1(C)Cc2c(cnn2-c2ccccc2)C(=O)/C1=N\NC(=O)c1ccncc1,x,n,x,x
CC(NC(=O)C(C)N1C(=O)C2C3CC(C(Br)C3Br)C2C1=O)c1ccccc1 (stereo unspecified),n,n,n,n
Cc1ccc2cc3cc(C(=O)N4CCN(C(=O)c5ccco5)CC4)sc3nc2c1,n,n,n,n
CN1C2CC(OC(=O)[C@H](CO)c3ccccc3)CC1C1OC12 (stereo partly specified),n,x,x,x
SMILES,CHOP inhibitor,Hsp70 activator,Mdm2 ligase inh,S1P3 antag
Cc1nc2ccccc2c(=O)n1NC(=O)C1CC1C (stereo unspecified),n,n,n,n
CCc1nc(Nc2ccc(OC)c(OC)c2)c2nnn(Cc3ccccc3Cl)c2n1,91,n,n,x
CCC(C)NCCOCCOc1ccc(Br)cc1 (stereo unspecified),n,n,n,n
Cc1ccc(S(=O)(=O)CC(CN2CCOCC2)N2CCOCC2)cc1 (stereo unspecified),n,n,n,n
O=C(CSc1nnc(-c2ccc(Br)o2)n1Cc1ccccc1)c1ccccc1F,n,n,n,58
CSc1ccc(Cl)c(C(=O)Nc2ccc(Cl)cn2)c1,n,n,n,n
Cc1ccc(C(=O)N2CCN(CCNC(=O)C(=O)NC(C)C)CC2)cc1,n,n,n,n
CCCNC(=O)c1c(N)n(-c2ccc3c(c2)OCO3)c2nc3ccccc3nc12,80,n,n,n
COc1ccccc1N/C(=N/S(=O)(=O)c1ccc(C)cc1)c1ccc(Cl)cc1,n,n,n,x

# Screening data: PubChem BioAssay, several laboratories
